Reference: paper PMC3946497 (Molecular pharmaceutics, 2013)

Legend:
Assay type in all cases: in vivo, mouse
[1] = tested on: athymic nude mice bearing U87MG glioma xenografts; conditions: 60 min p.i.
[2] = tested on: athymic nude mice bearing U87MG human glioma xenografts; assay: SPECT/CT imaging with SPECT quantification of tumor uptake; conditions: U87MG glioma xenograft; ~37 MBq via tail vein; imaging at 60 min p.i.
How it was run: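 Imaging dose: ~37 MBq radiotracer (~0.8 µg conjugate) in 0.1 mL saline i.v.; mice imaged under isoflurane. SPECT: multi-pinhole collimator (0.6 mm), 75 projections per 30-min frame, 2 frames. CT: 45 kV, 500 µA, 2° intervals. Tumour ROIs drawn on CT; counts converted to activity via a standard curve from sources of known activity scanned the same way; expressed as %ID/cm3.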

[3] = tested on: athymic nude mice bearing U87MG human glioma xenografts; assay: Biodistribution in athymic nude mice bearing U87MG glioma xenografts; conditions: average ± SD; for Brain uptake / Eyes uptake / Heart uptake / Intestine uptake / Kidney uptake / Liver uptake / Lungs uptake / Muscle uptake / Spleen uptake / Blood uptake / Tumor uptake: tail vein ~0.1 MBq; for Blood uptake: γ-counting; for Tumor uptake: U87MG glioma xenograft
How it was run: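 Tumour model: female athymic nu/nu mice, 4–5 weeks old, inoculated s.c. in the shoulder flank with 5 × 10^6 U87MG cells and used 4 weeks later (tumours 0.1–0.5 g; mice 20–25 g). Dosing: ~0.1 MBq radiotracer (~2 ng conjugate) in filtered saline. Groups of 5–8 killed at 5, 30, 60 and 120 min by pentobarbital overdose. Blood and organs washed, blotted, weighed and γ-counted as %ID/g.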

[4] = tested on: athymic nude mice without tumors; assay: Metabolism study; conditions: ~10 MBq via tail vein, n = 3, radio-HPLC
How it was run: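 Tumour-free athymic nude mice (n = 3), ~10 MBq radiotracer i.v. Urine (manual void): mixed 1:1 with 50% acetonitrile, spun at 8,000 rpm, supernatant 0.20 µm-filtered. Feces: homogenised, suspended in 20% acetonitrile, vortexed ~5 min, spun, filtered. Filtrates analysed by C18 HPLC at 2.5 mL/min on a 0.05% TFA water/acetonitrile gradient (10% to 30% B over 20 min).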

[5] = co-injection of excess RGD2 (350 µg/mouse or 14 mg/kg), n = 6

**Q.** Which “Intestine uptake in the presence of RGD2” value [1, 5] does the source give for “[^99mTc(HYNIC-Galacto-RGD2)(tricine)(TPPTS)] (bicyclic or more) [^99mTc-Galacto-RGD2]” here?
**A.** The value was 1.82 ± 0.86 %ID/g.

**Q.** What about the “Lungs uptake in the presence of RGD2” value [1, 5] of the same substance?
**A.** Its value is 1.52 ± 0.27 %ID/g.

**Q.** What about the “Spleen uptake in the presence of RGD2” value [1, 5] of the same substance?
**A.** The value was 0.65 ± 0.07 %ID/g.

**Q.** And the “Tumor uptake with RGD2” value ([1]; co-injection of excess RGD2 (350 µg/mouse or 14 mg/kg), n = 6, average ± SD)?
**A.** Its value is 1.48 ± 0.42 %ID/g.

**Q.** And the “Reduction of liver uptake by co-injected excess RGD2” value ([1]; of its origin value)?
**A.** The value was 50%.

**Q.** What about the “Reduction of lung uptake by co-injected excess RGD2” value ([1]; of its origin value) of the same substance?
**A.** Its value is 50%.

**Q.** What about the “Tumor uptake on the basis of SPECT quantification” value [2] of the same substance?
**A.** Its value is ~ 8.5 %ID/cm^3.

**Q.** What about the Tumor/Blood ratio ([3]; 5 min p.i., n = 5) of the same substance?
**A.** The Tumor/Blood ratio was 9.43 ± 1.19.

**Q.** And the Tumor/Kidney ratio ([3]; 5 min p.i., n = 5)?
**A.** The Tumor/Kidney ratio was 0.52 ± 0.14.

**Q.** And the Tumor/Liver ratio ([3]; 5 min p.i., n = 5)?
**A.** Its Tumor/Liver ratio is 2.66 ± 0.51.

**Q.** And the Tumor/Lung ratio ([3]; 5 min p.i., n = 5)?
**A.** The Tumor/Lung ratio was 1.90 ± 0.21.

**Q.** What about the Tumor/Muscle ratio ([3]; 5 min p.i., n = 5) of the same substance?
**A.** Its Tumor/Muscle ratio is 3.98 ± 0.75.

**Q.** What about the Brain uptake ([3]; 5 min p.i., n = 5) of the same substance?
**A.** The Brain uptake was 0.41 ± 0.10 %ID/g.

**Q.** What about the Eyes uptake ([3]; 5 min p.i., n = 5) of the same substance?
**A.** Its Eyes uptake is 1.54 ± 0.49 %ID/g.

**Q.** And the Heart uptake ([3]; 5 min p.i., n = 5)?
**A.** Its Heart uptake is 2.36 ± 0.29 %ID/g.

**Q.** And the Intestine uptake ([3]; 5 min p.i., n = 5)?
**A.** Its Intestine uptake is 3.78 ± 0.52 %ID/g.

**Q.** And the Kidney uptake ([3]; 5 min p.i., n = 5)?
**A.** Its Kidney uptake is 18.75 ± 2.79 %ID/g.

**Q.** And the Liver uptake ([3]; 5 min p.i., n = 5)?
**A.** The Liver uptake was 4.00 ±1.10 %ID/g.

**Q.** What about the Lungs uptake ([3]; 5 min p.i., n = 5) of the same substance?
**A.** The Lungs uptake was 5.41 ± 0.58 %ID/g.

**Q.** What about the Muscle uptake ([3]; 5 min p.i., n = 5) of the same substance?
**A.** Its Muscle uptake is 2.73 ± 0.89 %ID/g.

**Q.** What about the Spleen uptake ([3]; 5 min p.i., n = 5) of the same substance?
**A.** Its Spleen uptake is 2.97 ± 0.43 %ID/g.

**Q.** And the Blood uptake ([3]; 5 min p.i., n = 5)?
**A.** The Blood uptake was 1.10 ± 0.16 %ID/g.

**Q.** What about the Tumor/Blood ratio ([3]; 30 min p.i., n = 5) of the same substance?
**A.** Its Tumor/Blood ratio is 9.65 ± 2.03.

**Q.** And the Tumor/Kidney ratio ([3]; 30 min p.i., n = 5)?
**A.** The Tumor/Kidney ratio was 0.61 ±0.12.

**Q.** What about the Tumor/Liver ratio ([3]; 30 min p.i., n = 5) of the same substance?
**A.** The Tumor/Liver ratio was 3.25 ± 0.85.

**Q.** And the Tumor/Lung ratio ([3]; 30 min p.i., n = 5)?
**A.** The Tumor/Lung ratio was 2.19 ± 0.75.

**Q.** And the Tumor/Muscle ratio ([3]; 30 min p.i., n = 5)?
**A.** The Tumor/Muscle ratio was 7.97 ± 2.53.

**Q.** And the Brain uptake ([3]; 30 min p.i., n = 5)?
**A.** The Brain uptake was 0.22 ± 0.06 %ID/g.

**Q.** And the Eyes uptake ([3]; 30 min p.i., n = 5)?
**A.** Its Eyes uptake is 1.20 ± 0.50 %ID/g.

**Q.** And the Heart uptake ([3]; 30 min p.i., n = 5)?
**A.** The Heart uptake was 1.65 ± 1.10 %ID/g.

**Q.** And the Intestine uptake ([3]; 30 min p.i., n = 5)?
**A.** The Intestine uptake was 4.24 ± 1.54 %ID/g.

**Q.** What about the Kidney uptake ([3]; 30 min p.i., n = 5) of the same substance?
**A.** The Kidney uptake was 13.13 ± 4.75 %ID/g.

**Q.** What about the Liver uptake ([3]; 30 min p.i., n = 5) of the same substance?
**A.** The Liver uptake was 2.82 ± 1.25 %ID/g.

**Q.** What about the Lungs uptake ([3]; 30 min p.i., n = 5) of the same substance?
**A.** The Lungs uptake was 4.24 ± 1.71 %ID/g.

**Q.** And the Muscle uptake ([3]; 30 min p.i., n = 5)?
**A.** The Muscle uptake was 1.10 ± 0.25 %ID/g.

**Q.** And the Spleen uptake ([3]; 30 min p.i., n = 5)?
**A.** Its Spleen uptake is 2.53 ± 0.85 %ID/g.

**Q.** What about the Blood uptake ([3]; 30 min p.i., n = 5) of the same substance?
**A.** Its Blood uptake is 0.92 ± 0.33 %ID/g.

**Q.** And the Tumor/Blood ratio ([3]; 60 min p.i., n = 8)?
**A.** The Tumor/Blood ratio was 15.94 ± 8.85.

**Q.** What about the Tumor/Kidney ratio ([3]; 60 min p.i., n = 8) of the same substance?
**A.** Its Tumor/Kidney ratio is 0.79 ±0.40.

**Q.** What about the Tumor/Liver ratio ([3]; 60 min p.i., n = 8) of the same substance?
**A.** The Tumor/Liver ratio was 3.05 ± 1.69.

**Q.** And the Tumor/Lung ratio ([3]; 60 min p.i., n = 8)?
**A.** The Tumor/Lung ratio was 2.73 ± 1.33.

**Q.** What about the Tumor/Muscle ratio ([3]; 60 min p.i., n = 8) of the same substance?
**A.** The Tumor/Muscle ratio was 9.40 ± 5.11.

**Q.** What about the Brain uptake ([3]; 60 min p.i., n = 8) of the same substance?
**A.** Its Brain uptake is 0.35 ± 0.28 %ID/g.

**Q.** And the Eyes uptake ([3]; 60 min p.i., n = 8)?
**A.** Its Eyes uptake is 0.81 ± 0.39 %ID/g.

**Q.** And the Heart uptake ([3]; 60 min p.i., n = 8)?
**A.** The Heart uptake was 1.27 ± 0.61 %ID/g.

**Q.** What about the Intestine uptake ([3]; 60 min p.i., n = 8) of the same substance?
**A.** The Intestine uptake was 5.45 ± 1.47 %ID/g.

**Q.** What about the Kidney uptake ([3]; 60 min p.i., n = 8) of the same substance?
**A.** Its Kidney uptake is 11.70 ± 4.06 %ID/g.

**Q.** What about the Liver uptake ([3]; 60 min p.i., n = 8) of the same substance?
**A.** The Liver uptake was 3.07 ± 2.14 %ID/g.

**Q.** What about the Lungs uptake ([3]; 60 min p.i., n = 8) of the same substance?
**A.** Its Lungs uptake is 2.93 ± 0.94 %ID/g.

**Q.** And the Muscle uptake ([3]; 60 min p.i., n = 8)?
**A.** Its Muscle uptake is 0.88 ± 0.34 %ID/g.

**Q.** What about the Spleen uptake ([3]; 60 min p.i., n = 8) of the same substance?
**A.** Its Spleen uptake is 1.99 ± 0.71 %ID/g.

**Q.** And the Blood uptake ([3]; 60 min p.i., n = 8)?
**A.** Its Blood uptake is 0.56 ± 0.25 %ID/g.

**Q.** What about the Tumor/Blood ratio ([3]; 120 min p.i., n = 8) of the same substance?
**A.** Its Tumor/Blood ratio is 26.48 ± 8.71.

**Q.** What about the Tumor/Kidney ratio ([3]; 120 min p.i., n = 8) of the same substance?
**A.** Its Tumor/Kidney ratio is 0.89 ±0.48.

**Q.** What about the Tumor/Liver ratio ([3]; 120 min p.i., n = 8) of the same substance?
**A.** The Tumor/Liver ratio was 4.03 ± 2.04.

**Q.** And the Tumor/Lung ratio ([3]; 120 min p.i., n = 8)?
**A.** Its Tumor/Lung ratio is 4.38 ± 1.34.

**Q.** And the Tumor/Muscle ratio ([3]; 120 min p.i., n = 8)?
**A.** Its Tumor/Muscle ratio is 12.91 ± 4.95.

**Q.** What about the Brain uptake ([3]; 120 min p.i., n = 8) of the same substance?
**A.** Its Brain uptake is 0.14 ± 0.12 %ID/g.

**Q.** And the Eyes uptake ([3]; 120 min p.i., n = 8)?
**A.** The Eyes uptake was 0.52 ± 0.15 %ID/g.

**Q.** What about the Heart uptake ([3]; 120 min p.i., n = 8) of the same substance?
**A.** The Heart uptake was 0.56 ± 0.08 %ID/g.

**Q.** What about the Intestine uptake ([3]; 120 min p.i., n = 8) of the same substance?
**A.** Its Intestine uptake is 3.37 ± 1.32 %ID/g.

**Q.** What about the Kidney uptake ([3]; 120 min p.i., n = 8) of the same substance?
**A.** The Kidney uptake was 6.04 ± 1.92 %ID/g.

**Q.** And the Liver uptake ([3]; 120 min p.i., n = 8)?
**A.** Its Liver uptake is 1.54 ±0.43 %ID/g.

**Q.** What about the Lungs uptake ([3]; 120 min p.i., n = 8) of the same substance?
**A.** The Lungs uptake was 1.31 ± 0.23 %ID/g.

**Q.** What about the Muscle uptake ([3]; 120 min p.i., n = 8) of the same substance?
**A.** Its Muscle uptake is 0.47 ± 0.12 %ID/g.

**Q.** What about the Spleen uptake ([3]; 120 min p.i., n = 8) of the same substance?
**A.** The Spleen uptake was 1.46 ± 0.26 %ID/g.

**Q.** And the Blood uptake ([3]; 120 min p.i., n = 8)?
**A.** The Blood uptake was 0.22 ± 0.03 %ID/g.

**Q.** What about the Tumor uptake ([3]; 5 min p.i., n = 5) of the same substance?
**A.** The Tumor uptake was 10.30 ± 1.67 %ID/g.

**Q.** What about the Tumor uptake ([3]; 30 min p.i., n = 5) of the same substance?
**A.** Its Tumor uptake is 8.37 ± 2.13 %ID/g.

**Q.** What about the Tumor uptake ([3]; 60 min p.i., n = 8) of the same substance?
**A.** The Tumor uptake was 6.86 ± 1.33 %ID/g.

**Q.** What about the Tumor uptake ([3]; 120 min p.i., n = 8) of the same substance?
**A.** The Tumor uptake was 5.61 ± 1.52 %ID/g.

**Q.** What about the “Remained intact in the feces” value ([4]; feces at 2 h p.i.) of the same substance?
**A.** The value was “More than 90%”.

**Q.** What about the “Metabolites in the urine” value ([4]; urine at 30 min and 120 min p.i.) of the same substance?
**A.** The value was “no metabolites detected”.
